The source of these data is ChEMBL document CHEMBL1765023, “Acetyl analogs of combretastatin A-4: synthesis and biological studies” (Bioorg Med Chem, 2011).

In one data set the test system is HCC 2998. Kind of data set: Growth inhibition of human HCC2998 cells after 48 hrs by sulforhodamine B assay. The format is functional. The following applies: HCC 2998, 48 h. Summed up:
(§1)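 NCI 60 human cancer cell line screen run at the National Cancer Institute. Cells had 48 h continuous exposure, and proliferation was read by sulforhodamine B staining. GI50 (50% growth inhibition) was taken from dose–response curves.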

Another data set concerns 786-0. Kind of data set: Growth inhibition of human 786-0 cells after 48 hrs by sulforhodamine B assay. In kind it is functional. The conditions noted are these: 786-0, 48 h. Summed up: as §1
Another data set deals with MCF7. Put plainly: Growth inhibition of human MCF7 cells after 48 hrs by sulforhodamine B assay. In kind it is functional. The conditions noted are these: MCF7, 48 h. Summed up:
as §1

The next data set deals with BT-549. Kind of data set: Growth inhibition of human BT549 cells after 48 hrs by sulforhodamine B assay. The format is functional. The following applies: BT-549, 48 h. Summed up: as §1
Data set [1] in a line: Ratio of EC50 for microtubule depolymerization in […] cells to IC50 for human MDA-MB-435 cells.
A further data set concerns Mus musculus. Put plainly: Toxicity in DBA2 mouse assessed as change in hematocrit at 75 mg/kg, ip QD administered on alternate days for 17 days measured on day 23 relative to control. In kind it is organism-based. Details: dose 75 mg/kg, route intraperitoneal. The following applies: in vivo, 408 h. Summed up:
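Healthy female DBA2 mice, 5–7 weeks old, five per group, received 75 mg/kg ip on days 1, 5, 9, 13 and 17. Vehicle was PET (PEG400/ethanol/Tween 80, 6:3:1), 5% glucose and DMSO, with final ethanol 15% and DMSO 10%. Controls received 100 µL vehicle. Body weight was measured every other day. At sacrifice on day 23, blood counts (hematocrit, WBC, granulocytes, platelets) and liver, kidney and spleen appearance and weight were assessed.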

In a further data set the test system is B16. Kind of data set: Cytotoxicity against mouse B16 cells by MTT assay. The format is functional, cell-based.
Data set [2] is described as follows: Growth inhibition of human […] cells after 48 hrs by sulforhodamine B assay. In kind it is functional. Summed up:
as §1

For a further data set, the system named is A549. Kind of data set: Growth inhibition of human A549 cells after 48 hrs by sulforhodamine B assay. The format is functional. The following applies: A549, 48 h. Summed up:
as §1

Consider `COc1ccc(/C=C(/C(C)=O)c2cc(OC)c(OC)c(OC)c2)cc1O`, for which the GI50 with HCC 2998 was 1.32 µM; with 786-0 it was 0.562 µM; in the data set with MCF7, 0.195 µM; with BT-549, 0.427 µM; in data set [2], 0.661 µM; in the data set with A549, 0.468 µM. In addition, the TGI is 11.5 µM in the data set on HCC 2998 (read-out: pTGI (converted)); 44.7 µM with 786-0 (read-out: pTGI (converted)); more than 100 µM with MCF7 (read-out: pTGI); 14.1 µM in the data set with BT-549 (read-out: pTGI (converted)); more than 100 µM in data set [2] (read-out: pTGI); more than 100 µM in the data set with A549 (read-out: pTGI). In [1], the Ratio is recorded as 10. In the data set on Mus musculus, the Activity entry is reported as “Non-toxic”. Moreover, the IC50 in the data set with B16 stood at 3.5 µM.
